# Reference: ChEMBL document CHEMBL4689842, “EUbOPEN Chemogenomics Library wave 1” (2021)
# What was measured:
# Type in all cases: toxicity, cell-based
# Fibroblast [1] = test: Multiplex assay against human fibroblast
# How it was run: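 Imaging took place on a CQ1 microscope at 37°C and 5% CO2 once compound had been added to live cells stained at seeding with Hoechst33342, BioTracker Green Microtubule Cytoskeleton Dye, MitoTracker Red and Annexin V Alexa Fluor 680. CellPathfinder machine-learning gating classed cells as Hoechst high-intensity objects or normal cells, classed normal cells as having healthy, pyknosed or fragmented nuclei, and classed pyknosed cells as mitotic or apoptotic. Tubulin, mitochondrial-mass and membrane-permeability phenotypes are per cents of the healthy-nucleus cells.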
# Fibroblast [2] = test: Incucyte cell viability with human fibroblast; conditions: 10 µM, compound concentration 10 uM; further: filed as whole numbers so only -1 and 0 and 1 occur
# U2OS = test: Incucyte cell viability with U2OS; conditions: human, 10 µM, compound concentration 10 uM; further: filed as whole numbers so only -1 and 0 and 1 occur
# [3] = 12 h, 1 µM, compound concentration 1 uM, replicate 1
# [4] = 12 h, 1 µM, compound concentration 1 uM, replicate 2
# [5] = 12 h, 10 µM, compound concentration 10 uM, replicate 1
# [6] = 12 h, 10 µM, compound concentration 10 uM, replicate 2
# [7] = 24 h, 1 µM, compound concentration 1 uM, replicate 1
# [8] = 24 h, 1 µM, compound concentration 1 uM, replicate 2
# [9] = 24 h, 10 µM, compound concentration 10 uM, replicate 1
# [10] = 24 h, 10 µM, compound concentration 10 uM, replicate 2
# [11] = 48 h, 1 µM, compound concentration 1 uM, replicate 1
# [12] = 48 h, 1 µM, compound concentration 1 uM, replicate 2
# [13] = 48 h, 10 µM, compound concentration 10 uM, replicate 1
# [14] = 48 h, 10 µM, compound concentration 10 uM, replicate 2
# [15] = 6 h, replicate number 2, timepoint 6 hours
# [16] = 12 h, replicate number 1, timepoint 12 hours
# [17] = 18 h, replicate number 1, timepoint 18 hours
# [18] = 24 h, replicate number 1, timepoint 24 hours
compound,measurement,setting,value
Nc1nc2c(c(N3CCNCC3)n1)CCC1=C2[C@@H]2CCCC[C@@H]2O1,Population Apoptotic (%),Fibroblast [1]; [3],67%
same,Population Fragmented Nuclei (%),Fibroblast [1]; [3],37%
same,Population Healthy Nuclei (%),Fibroblast [1]; [3],42%
same,Population Hoechst High Intensity Objects (%),Fibroblast [1]; [3],15%
same,Population Membrane Permeable-Phenotype (%),Fibroblast [1]; [3],10%
same,Population Mitochondria Different-Phenotype (%),Fibroblast [1]; [3],1%
same,Population Mitotic Cells (%),Fibroblast [1]; [3],32%
same,Population Normal (%),Fibroblast [1]; [3],84%
same,Population Pyknosed Nuclei (%),Fibroblast [1]; [3],20%
same,Population Tubulin-Different-Phenotype (%),Fibroblast [1]; [3],20%
same,Total Cell Count,Fibroblast [1]; [3],182
same,Population Apoptotic (%),Fibroblast [1]; [4],0%
same,Population Fragmented Nuclei (%),Fibroblast [1]; [4],20%
same,Population Healthy Nuclei (%),Fibroblast [1]; [4],61%
same,Population Membrane Permeable-Phenotype (%),Fibroblast [1]; [4],8%
same,Population Mitochondria Different-Phenotype (%),Fibroblast [1]; [4],27%
same,Population Mitotic Cells (%),Fibroblast [1]; [4],100%
same,Population Pyknosed Nuclei (%),Fibroblast [1]; [4],18%
same,Population Tubulin-Different-Phenotype (%),Fibroblast [1]; [4],21%
same,Total Cell Count,Fibroblast [1]; [4],71
same,Population Apoptotic (%),Fibroblast [1]; [5],56%
same,Population Fragmented Nuclei (%),Fibroblast [1]; [5],22%
same,Population Healthy Nuclei (%),Fibroblast [1]; [5],34%
same,Population Hoechst High Intensity Objects (%),Fibroblast [1]; [5],42%
same,Population Membrane Permeable-Phenotype (%),Fibroblast [1]; [5],4%
same,Population Mitochondria Different-Phenotype (%),Fibroblast [1]; [5],13%
same,Population Mitotic Cells (%),Fibroblast [1]; [5],43%
same,Population Normal (%),Fibroblast [1]; [5],57%
same,Population Pyknosed Nuclei (%),Fibroblast [1]; [5],43%
same,Population Tubulin-Different-Phenotype (%),Fibroblast [1]; [5],52%
same,Total Cell Count,Fibroblast [1]; [5],220
same,Population Apoptotic (%),Fibroblast [1]; [6],27%
same,Population Fragmented Nuclei (%),Fibroblast [1]; [6],9%
same,Population Healthy Nuclei (%),Fibroblast [1]; [6],68%
same,Population Hoechst High Intensity Objects (%),Fibroblast [1]; [6],3%
same,Population Membrane Permeable-Phenotype (%),Fibroblast [1]; [6],25%
same,Population Mitochondria Different-Phenotype (%),Fibroblast [1]; [6],87%
same,Population Mitotic Cells (%),Fibroblast [1]; [6],72%
same,Population Normal (%),Fibroblast [1]; [6],96%
same,Population Pyknosed Nuclei (%),Fibroblast [1]; [6],21%
same,Population Tubulin-Different-Phenotype (%),Fibroblast [1]; [6],92%
same,Total Cell Count,Fibroblast [1]; [6],106
same,Population Apoptotic (%),Fibroblast [1]; [7],55%
same,Population Fragmented Nuclei (%),Fibroblast [1]; [7],30%
same,Population Healthy Nuclei (%),Fibroblast [1]; [7],50%
same,Population Hoechst High Intensity Objects (%),Fibroblast [1]; [7],24%
same,Population Membrane Permeable-Phenotype (%),Fibroblast [1]; [7],21%
same,Population Mitochondria Different-Phenotype (%),Fibroblast [1]; [7],2%
same,Population Mitotic Cells (%),Fibroblast [1]; [7],44%
same,Population Normal (%),Fibroblast [1]; [7],75%
same,Population Pyknosed Nuclei (%),Fibroblast [1]; [7],19%
same,Population Tubulin-Different-Phenotype (%),Fibroblast [1]; [7],47%
same,Total Cell Count,Fibroblast [1]; [7],198
same,Population Apoptotic (%),Fibroblast [1]; [8],20%
same,Population Fragmented Nuclei (%),Fibroblast [1]; [8],22%
same,Population Healthy Nuclei (%),Fibroblast [1]; [8],57%
same,Population Hoechst High Intensity Objects (%),Fibroblast [1]; [8],8%
same,Population Membrane Permeable-Phenotype (%),Fibroblast [1]; [8],6%
same,Population Mitochondria Different-Phenotype (%),Fibroblast [1]; [8],20%
same,Population Mitotic Cells (%),Fibroblast [1]; [8],80%
same,Population Normal (%),Fibroblast [1]; [8],91%
same,Population Pyknosed Nuclei (%),Fibroblast [1]; [8],20%
same,Population Tubulin-Different-Phenotype (%),Fibroblast [1]; [8],16%
same,Total Cell Count,Fibroblast [1]; [8],82
same,Population Apoptotic (%),Fibroblast [1]; [9],57%
same,Population Fragmented Nuclei (%),Fibroblast [1]; [9],20%
same,Population Healthy Nuclei (%),Fibroblast [1]; [9],36%
same,Population Hoechst High Intensity Objects (%),Fibroblast [1]; [9],45%
same,Population Membrane Permeable-Phenotype (%),Fibroblast [1]; [9],12%
same,Population Mitochondria Different-Phenotype (%),Fibroblast [1]; [9],16%
same,Population Mitotic Cells (%),Fibroblast [1]; [9],42%
same,Population Normal (%),Fibroblast [1]; [9],55%
same,Population Pyknosed Nuclei (%),Fibroblast [1]; [9],43%
same,Population Tubulin-Different-Phenotype (%),Fibroblast [1]; [9],43%
same,Total Cell Count,Fibroblast [1]; [9],240
same,Population Apoptotic (%),Fibroblast [1]; [10],33%
same,Population Fragmented Nuclei (%),Fibroblast [1]; [10],8%
same,Population Healthy Nuclei (%),Fibroblast [1]; [10],46%
same,Population Hoechst High Intensity Objects (%),Fibroblast [1]; [10],2%
same,Population Membrane Permeable-Phenotype (%),Fibroblast [1]; [10],22%
same,Population Mitochondria Different-Phenotype (%),Fibroblast [1]; [10],79%
same,Population Mitotic Cells (%),Fibroblast [1]; [10],66%
same,Population Normal (%),Fibroblast [1]; [10],97%
same,Population Pyknosed Nuclei (%),Fibroblast [1]; [10],45%
same,Population Tubulin-Different-Phenotype (%),Fibroblast [1]; [10],69%
same,Total Cell Count,Fibroblast [1]; [10],109
same,Population Apoptotic (%),Fibroblast [1]; [11],71%
same,Population Fragmented Nuclei (%),Fibroblast [1]; [11],44%
same,Population Healthy Nuclei (%),Fibroblast [1]; [11],45%
same,Population Hoechst High Intensity Objects (%),Fibroblast [1]; [11],34%
same,Population Membrane Permeable-Phenotype (%),Fibroblast [1]; [11],10%
same,Population Mitochondria Different-Phenotype (%),Fibroblast [1]; [11],1%
same,Population Mitotic Cells (%),Fibroblast [1]; [11],28%
same,Population Normal (%),Fibroblast [1]; [11],65%
same,Population Pyknosed Nuclei (%),Fibroblast [1]; [11],10%
same,Population Tubulin-Different-Phenotype (%),Fibroblast [1]; [11],22%
same,Total Cell Count,Fibroblast [1]; [11],296
same,Population Apoptotic (%),Fibroblast [1]; [12],41%
same,Population Fragmented Nuclei (%),Fibroblast [1]; [12],34%
same,Population Healthy Nuclei (%),Fibroblast [1]; [12],56%
same,Population Membrane Permeable-Phenotype (%),Fibroblast [1]; [12],13%
same,Population Mitochondria Different-Phenotype (%),Fibroblast [1]; [12],2%
same,Population Mitotic Cells (%),Fibroblast [1]; [12],58%
same,Population Pyknosed Nuclei (%),Fibroblast [1]; [12],9%
same,Population Tubulin-Different-Phenotype (%),Fibroblast [1]; [12],36%
same,Total Cell Count,Fibroblast [1]; [12],204
same,Population Apoptotic (%),Fibroblast [1]; [13],41%
same,Population Fragmented Nuclei (%),Fibroblast [1]; [13],20%
same,Population Healthy Nuclei (%),Fibroblast [1]; [13],50%
same,Population Hoechst High Intensity Objects (%),Fibroblast [1]; [13],49%
same,Population Membrane Permeable-Phenotype (%),Fibroblast [1]; [13],6%
same,Population Mitochondria Different-Phenotype (%),Fibroblast [1]; [13],11%
same,Population Mitotic Cells (%),Fibroblast [1]; [13],58%
same,Population Normal (%),Fibroblast [1]; [13],50%
same,Population Pyknosed Nuclei (%),Fibroblast [1]; [13],29%
same,Population Tubulin-Different-Phenotype (%),Fibroblast [1]; [13],58%
same,Total Cell Count,Fibroblast [1]; [13],244
same,Population Apoptotic (%),Fibroblast [1]; [14],38%
same,Population Fragmented Nuclei (%),Fibroblast [1]; [14],27%
same,Population Healthy Nuclei (%),Fibroblast [1]; [14],49%
same,Population Hoechst High Intensity Objects (%),Fibroblast [1]; [14],47%
same,Population Membrane Permeable-Phenotype (%),Fibroblast [1]; [14],9%
same,Population Mitochondria Different-Phenotype (%),Fibroblast [1]; [14],10%
same,Population Mitotic Cells (%),Fibroblast [1]; [14],61%
same,Population Normal (%),Fibroblast [1]; [14],52%
same,Population Pyknosed Nuclei (%),Fibroblast [1]; [14],23%
same,Population Tubulin-Different-Phenotype (%),Fibroblast [1]; [14],52%
same,Total Cell Count,Fibroblast [1]; [14],215
same,Growth Rate,"Fibroblast [2]; 0 h, replicate number 1, timepoint 0 hours",0
same,Growth Rate,"Fibroblast [2]; 6 h, replicate number 1, timepoint 6 hours",1
same,Growth Rate,Fibroblast [2]; [15],0
same,Growth Rate,Fibroblast [2]; [16],0
same,Growth Rate,Fibroblast [2]; [17],0
same,Growth Rate,Fibroblast [2]; [18],0
same,Growth Rate,"U2OS; 0 h, replicate number 2, timepoint 0 hours",0
same,Growth Rate,U2OS; [15],1
same,Growth Rate,U2OS; [16],1
same,Growth Rate,U2OS; [17],1
same,Growth Rate,U2OS; [18],1
